# According to ChEMBL document CHEMBL5724801, “EUbOPEN Chemogenomics Library - Multiplex” (2024):
# Where “and” joins values, the source holds several entries; their conditions need not be identical. Equal entries are not always repeated.
# System: U2OS
# Assay: Multiplex assay against U2OS
# Type: toxicity, cell-based
# Details: human
# Method in brief: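 Values for tubulin, mitochondrial-mass and membrane-permeability phenotypes are per cents of cells with healthy nuclei. These cells were identified by CellPathfinder machine-learning gating of live cells that had been stained at seeding with Hoechst33342, BioTracker Green Microtubule Cytoskeleton Dye, MitoTracker Red and Annexin V Alexa Fluor 680 and imaged on a CQ1 microscope at 37°C and 5% CO2 after compound addition. The gating first set Hoechst high-intensity objects apart from normal cells, then split normal cells into healthy, pyknosed or fragmented nuclei, and pyknosed cells into mitotic or apoptotic.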
# [1] = 12 h, 1 µM, compound concentration 1 uM
# [2] = 12 h, 10 µM, compound concentration 10 uM
# [3] = 24 h, 1 µM, compound concentration 1 uM
# [4] = 24 h, 10 µM, compound concentration 10 uM
# [5] = 48 h, 1 µM, compound concentration 1 uM
# [6] = 48 h, 10 µM, compound concentration 10 uM
structure (smiles),measurement,setting,value
CCCCCCNC(=O)Nc1ccc(S(=O)(=O)Nc2ccc(CCNC[C@H](O)COc3ccc(O)cc3)cc2)cc1 [L-755507],Population Apoptotic (%),[1],86% and 100%
same,Population Fragmented Nuclei (%),[1],22% and 18%
same,Population Healthy Nuclei (%),[1],67% and 75%
same,Population Hoechst High Intensity Objects (%),[1],4% and 0%
same,Population Membrane Permeable-Phenotype (%),[1],4% and 10%
same,Population Mitochondria Different-Phenotype (%),[1],4% and 1%
same,Population Mitotic Cells (%),[1],13% and 0%
same,Population Normal (%),[1],95% and 99%
same,Population Pyknosed Nuclei (%),[1],9% and 5%
same,Population Tubulin-Different-Phenotype (%),[1],4% and 5%
same,Total Cell Count,[1],231 and 120
same,Population Apoptotic (%),[2],60% and 72%
same,Population Fragmented Nuclei (%),[2],31% and 19%
same,Population Healthy Nuclei (%),[2],59% and 72%
same,Population Hoechst High Intensity Objects (%),[2],3% and 2%
same,Population Membrane Permeable-Phenotype (%),[2],13% and 19%
same,Population Mitochondria Different-Phenotype (%),[2],11% and 15%
same,Population Mitotic Cells (%),[2],40% and 27%
same,Population Normal (%),[2],96% and 97%
same,Population Pyknosed Nuclei (%),[2],9% and 8%
same,Population Tubulin-Different-Phenotype (%),[2],10% and 15%
same,Total Cell Count,[2],282 and 140
same,Population Apoptotic (%),[3],83% and 92%
same,Population Fragmented Nuclei (%),[3],22% and 23%
same,Population Healthy Nuclei (%),[3],66% and 67%
same,Population Hoechst High Intensity Objects (%),[3],4% and 2%
same,Population Membrane Permeable-Phenotype (%),[3],5% and 11%
same,Population Mitochondria Different-Phenotype (%),[3],5% and 1%
same,Population Mitotic Cells (%),[3],16% and 7%
same,Population Normal (%),[3],95% and 97%
same,Population Pyknosed Nuclei (%),[3],11% and 9%
same,Population Tubulin-Different-Phenotype (%),[3],3% and 5%
same,Total Cell Count,[3],285 and 143
same,Population Apoptotic (%),[4],85% and 88%
same,Population Fragmented Nuclei (%),[4],25% and 14%
same,Population Healthy Nuclei (%),[4],65% and 79%
same,Population Hoechst High Intensity Objects (%),[4],2%
same,Population Membrane Permeable-Phenotype (%),[4],7% and 9%
same,Population Mitochondria Different-Phenotype (%),[4],4% and 5%
same,Population Mitotic Cells (%),[4],14% and 11%
same,Population Normal (%),[4],97%
same,Population Pyknosed Nuclei (%),[4],9% and 6%
same,Population Tubulin-Different-Phenotype (%),[4],3% and 6%
same,Total Cell Count,[4],307 and 149
same,Population Apoptotic (%),[5],78% and 91%
same,Population Fragmented Nuclei (%),[5],14% and 26%
same,Population Healthy Nuclei (%),[5],74% and 61%
same,Population Hoechst High Intensity Objects (%),[5],1% and 4%
same,Population Membrane Permeable-Phenotype (%),[5],6% and 12%
same,Population Mitochondria Different-Phenotype (%),[5],3% and 5%
same,Population Mitotic Cells (%),[5],21% and 8%
same,Population Normal (%),[5],98% and 95%
same,Population Pyknosed Nuclei (%),[5],11% and 12%
same,Population Tubulin-Different-Phenotype (%),[5],3% and 6%
same,Total Cell Count,[5],422 and 188
same,Population Apoptotic (%),[6],80% and 94%
same,Population Fragmented Nuclei (%),[6],19% and 13%
same,Population Healthy Nuclei (%),[6],70% and 78%
same,Population Hoechst High Intensity Objects (%),[6],2% and 1%
same,Population Membrane Permeable-Phenotype (%),[6],7%
same,Population Mitochondria Different-Phenotype (%),[6],2% and 3%
same,Population Normal (%),[6],97% and 98%
same,Population Pyknosed Nuclei (%),[6],9% and 7%
same,Population Tubulin-Different-Phenotype (%),[6],4% and 6%
same,Total Cell Count,[6],419 and 242
CN1CCN2c3ncccc3Cc3ccccc3C2C1 (configuration not stated) [MIRTAZAPINE],Population Apoptotic (%),[1],82% and 100%
same,Population Fragmented Nuclei (%),[1],21%
same,Population Healthy Nuclei (%),[1],67% and 72%
same,Population Hoechst High Intensity Objects (%),[1],1%
same,Population Membrane Permeable-Phenotype (%),[1],3% and 5%
same,Population Mitochondria Different-Phenotype (%),[1],1% and 6%
same,Population Mitotic Cells (%),[1],17% and 0%
same,Population Normal (%),[1],99% and 98%
same,Population Pyknosed Nuclei (%),[1],11% and 6%
same,Population Tubulin-Different-Phenotype (%),[1],2% and 3%
same,Population Apoptotic (%),[2],73% and 66%
same,Population Fragmented Nuclei (%),[2],19% and 13%
same,Population Healthy Nuclei (%),[2],71% and 82%
same,Population Hoechst High Intensity Objects (%),[2],3%
same,Population Membrane Permeable-Phenotype (%),[2],6% and 3%
same,Population Mitochondria Different-Phenotype (%),[2],5% and 4%
same,Population Mitotic Cells (%),[2],26% and 33%
same,Population Normal (%),[2],96%
same,Population Pyknosed Nuclei (%),[2],8% and 3%
same,Population Tubulin-Different-Phenotype (%),[2],6% and 0%
same,Population Apoptotic (%),[3],85% and 100%
same,Population Fragmented Nuclei (%),[3],15% and 26%
same,Population Healthy Nuclei (%),[3],76% and 63%
same,Population Hoechst High Intensity Objects (%),[3],2% and 3%
same,Population Membrane Permeable-Phenotype (%),[3],5% and 3%
same,Population Mitochondria Different-Phenotype (%),[3],3%
same,Population Mitotic Cells (%),[3],14% and 0%
same,Population Normal (%),[3],97% and 96%
same,Population Pyknosed Nuclei (%),[3],8% and 10%
same,Population Tubulin-Different-Phenotype (%),[3],2% and 4%
same,Population Apoptotic (%),[4],89% and 83%
same,Population Fragmented Nuclei (%),[4],18% and 9%
same,Population Healthy Nuclei (%),[4],71% and 85%
same,Population Hoechst High Intensity Objects (%),[4],2% and 0%
same,Population Membrane Permeable-Phenotype (%),[4],4% and 5%
same,Population Mitochondria Different-Phenotype (%),[4],2%
same,Population Mitotic Cells (%),[4],10% and 16%
same,Population Normal (%),[4],97% and 99%
same,Population Pyknosed Nuclei (%),[4],9% and 5%
same,Population Tubulin-Different-Phenotype (%),[4],0% and 5%
same,Total Cell Count,[4],314 and 108
same,Population Apoptotic (%),[5],83% and 92%
same,Population Fragmented Nuclei (%),[5],12% and 20%
same,Population Healthy Nuclei (%),[5],76% and 68%
same,Population Hoechst High Intensity Objects (%),[5],2% and 4%
same,Population Membrane Permeable-Phenotype (%),[5],4% and 8%
same,Population Mitochondria Different-Phenotype (%),[5],2% and 4%
same,Population Mitotic Cells (%),[5],16% and 7%
same,Population Normal (%),[5],97% and 95%
same,Population Pyknosed Nuclei (%),[5],10% and 11%
same,Population Tubulin-Different-Phenotype (%),[5],3% and 1%
same,Population Apoptotic (%),[6],95% and 100%
same,Population Fragmented Nuclei (%),[6],15% and 12%
same,Population Healthy Nuclei (%),[6],75% and 78%
same,Population Hoechst High Intensity Objects (%),[6],2%
same,Population Membrane Permeable-Phenotype (%),[6],7% and 3%
same,Population Mitochondria Different-Phenotype (%),[6],4% and 3%
same,Population Mitotic Cells (%),[6],5% and 0%
same,Population Normal (%),[6],97%
same,Population Pyknosed Nuclei (%),[6],9%
same,Population Tubulin-Different-Phenotype (%),[6],5% and 3%
same,Total Cell Count,[6],435 and 170
O=C(O)c1cc2ccccc2c(Cc2c(O)c(C(=O)O)cc3ccccc23)c1O [PAMOIC ACID],Population Apoptotic (%),[1],85% and 50%
same,Population Fragmented Nuclei (%),[1],23% and 15%
same,Population Healthy Nuclei (%),[1],68% and 73%
same,Population Hoechst High Intensity Objects (%),[1],1% and 0%
same,Population Membrane Permeable-Phenotype (%),[1],2% and 12%
same,Population Mitochondria Different-Phenotype (%),[1],0% and 6%
same,Population Normal (%),[1],98% and 100%
same,Population Pyknosed Nuclei (%),[1],8% and 11%
same,Population Tubulin-Different-Phenotype (%),[1],0% and 13%
same,Total Cell Count,[1],246 and 109
same,Population Apoptotic (%),[2],75% and 87%
same,Population Fragmented Nuclei (%),[2],19%
same,Population Healthy Nuclei (%),[2],75%
same,Population Hoechst High Intensity Objects (%),[2],2% and 0%
same,Population Membrane Permeable-Phenotype (%),[2],6% and 5%
same,Population Mitochondria Different-Phenotype (%),[2],1% and 3%
same,Population Mitotic Cells (%),[2],25% and 12%
same,Population Normal (%),[2],97% and 100%
same,Population Pyknosed Nuclei (%),[2],4% and 5%
same,Population Tubulin-Different-Phenotype (%),[2],4% and 2%
same,Total Cell Count,[2],259 and 140
same,Population Apoptotic (%),[3],92% and 76%
same,Population Fragmented Nuclei (%),[3],18% and 20%
same,Population Healthy Nuclei (%),[3],72% and 70%
same,Population Hoechst High Intensity Objects (%),[3],1% and 0%
same,Population Membrane Permeable-Phenotype (%),[3],2% and 11%
same,Population Mitochondria Different-Phenotype (%),[3],0% and 2%
same,Population Mitotic Cells (%),[3],8% and 23%
same,Population Normal (%),[3],98% and 99%
same,Population Pyknosed Nuclei (%),[3],8% and 9%
same,Population Tubulin-Different-Phenotype (%),[3],1% and 7%
same,Total Cell Count,[3],288 and 139
same,Population Apoptotic (%),[4],82% and 90%
same,Population Fragmented Nuclei (%),[4],17% and 13%
same,Population Healthy Nuclei (%),[4],76% and 79%
same,Population Hoechst High Intensity Objects (%),[4],3% and 1%
same,Population Membrane Permeable-Phenotype (%),[4],5% and 7%
same,Population Mitochondria Different-Phenotype (%),[4],2% and 3%
same,Population Mitotic Cells (%),[4],17% and 9%
same,Population Normal (%),[4],96% and 98%
same,Population Pyknosed Nuclei (%),[4],5% and 6%
same,Population Tubulin-Different-Phenotype (%),[4],3% and 7%
same,Total Cell Count,[4],314 and 163
same,Population Apoptotic (%),[5],83% and 90%
same,Population Fragmented Nuclei (%),[5],16% and 11%
same,Population Healthy Nuclei (%),[5],74% and 76%
same,Population Hoechst High Intensity Objects (%),[5],1% and 2%
same,Population Membrane Permeable-Phenotype (%),[5],2% and 9%
same,Population Mitochondria Different-Phenotype (%),[5],1% and 3%
same,Population Mitotic Cells (%),[5],16% and 10%
same,Population Normal (%),[5],98% and 97%
same,Population Pyknosed Nuclei (%),[5],9% and 11%
same,Population Tubulin-Different-Phenotype (%),[5],2% and 5%
same,Total Cell Count,[5],469 and 177
same,Population Apoptotic (%),[6],96% and 89%
same,Population Fragmented Nuclei (%),[6],15% and 20%
same,Population Healthy Nuclei (%),[6],77% and 66%
same,Population Hoechst High Intensity Objects (%),[6],3% and 0%
same,Population Membrane Permeable-Phenotype (%),[6],5% and 6%
same,Population Mitochondria Different-Phenotype (%),[6],1% and 2%
same,Population Mitotic Cells (%),[6],3% and 10%
same,Population Normal (%),[6],96% and 99%
same,Population Pyknosed Nuclei (%),[6],6% and 13%
same,Population Tubulin-Different-Phenotype (%),[6],4% and 2%
same,Total Cell Count,[6],455 and 218
